Results on five molecules are retold here after paper PMC11319934 (PNAS Nexus, 2024).

The Kd is the concentration at which binding is half-saturated. Read a high Kd as lower affinity.

Bridge positions count the residues as written; N and C are the ends. Square brackets hold non-standard residues; d marks the D form. Peptide text beside a SMILES is read from it. * marks the point of attachment. X1 = CN(C)c1ccc2c(-c3ccc(C(=O)*)cc3C(=O)[O-])c3ccc(=[N+](C)C)cc-3oc2c1; R5 = C=CCCC[C@@](C)(N)C(=O)O; S5 = C=CCCC[C@](C)(N)C(=O)O

The test system of assay [1] is A. thaliana seedlings (Col-0). Put plainly: Root growth of A. thaliana seedlings with MeJA. The class given is in vivo, Arabidopsis thaliana. Particulars: 7-day-old Col-0 seedlings, MeJA 50 µM on 1/2 MS, n = 15. The essentials:
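Surface-sterilized Col-0 seeds stratified 2–3 days at 4°C. Grown on half-strength MS plates (2% sucrose, 0.4% gellan gum) with MeJA (50 µM) ± test compound (10 µM), under 16 h light (75 µmol m-2 s-1)/8 h dark at 22°C. Whole-seedling root length measured (n = 15). Repeated three times; one-way ANOVA/Tukey's HSD, P < 0.01.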

For assay [2], the system named is M. polymorpha gemmalings (Tak-1). The assay can be described thus: Growth. The class given is in vivo, Marchantia polymorpha. Conditions: Tak-1 gemmalings on 1/2 B5 medium, OPDA 50 µM, n = 24. The essentials: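 Tak-1 gemmalings grown 2 weeks on half-strength Gamborg's B5 with 1% agar, containing OPDA (50 µM) ± test compound (10 µM). Continuous light 50–60 µmol m-2 s-1, 22°C. Plant area measured in mm2 (n = 24). Experiment repeated three times; one-way ANOVA/Tukey's HSD, P < 0.01.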

Another assay deals with T1, His-EIL1-FLAG (Arabidopsis thaliana, UniProt Q9SLH0).
T1 sequence (Q9SLH0 201-501): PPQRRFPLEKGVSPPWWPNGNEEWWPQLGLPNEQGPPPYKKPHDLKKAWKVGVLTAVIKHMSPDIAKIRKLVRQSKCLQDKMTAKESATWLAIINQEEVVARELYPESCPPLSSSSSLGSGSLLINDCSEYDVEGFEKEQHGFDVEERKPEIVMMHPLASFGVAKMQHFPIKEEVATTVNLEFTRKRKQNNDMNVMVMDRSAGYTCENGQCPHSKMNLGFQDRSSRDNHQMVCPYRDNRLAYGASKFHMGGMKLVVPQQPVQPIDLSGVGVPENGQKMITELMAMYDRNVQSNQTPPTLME
The assay can be described thus: Fluorescence anisotropy. The class given is binding. The essentials: (§1)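 FA titration at 25°C in 20 mM Tris-HCl pH 8.0, 200 mM NaCl, 10% glycerol, 10% cOmplete EDTA-free, with 2-mercaptoethanol (EIN3/EIL1 family). Protein added dropwise to 100 nM TMR-labelled peptide; His-EIN3-FLAG titrated 0–2 µM. Anisotropy read at ex/em 543/573.5 nm. Each point is the average of three independent measurements. Apparent Kd obtained by nonlinear curve fitting.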

For assay [3], the target named is T2, His-MYC3-FLAG (His6-SUMO-MYC3(44–238)-FLAG) (Arabidopsis thaliana, UniProt Q9FIP9).
T2 sequence (Q9FIP9 44-238): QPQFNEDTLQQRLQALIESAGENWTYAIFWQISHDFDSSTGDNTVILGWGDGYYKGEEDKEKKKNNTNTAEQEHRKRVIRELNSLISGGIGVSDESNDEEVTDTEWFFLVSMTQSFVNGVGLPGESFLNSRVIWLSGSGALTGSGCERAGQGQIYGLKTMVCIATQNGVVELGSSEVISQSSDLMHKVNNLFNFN
The assay can be described thus: Fluorescence anisotropy. The class given is binding. Conditions: for fold lower Kd with His-MYC3-FLAG than that of 1: ratio of Kd of 1 to Kd of the peptide.

In assay [4] the target is T3, His-EIN3-FLAG (His6-SUMO-EIN3(200–500)-FLAG) (Arabidopsis thaliana, UniProt O24606).
T3 sequence (O24606 200-500): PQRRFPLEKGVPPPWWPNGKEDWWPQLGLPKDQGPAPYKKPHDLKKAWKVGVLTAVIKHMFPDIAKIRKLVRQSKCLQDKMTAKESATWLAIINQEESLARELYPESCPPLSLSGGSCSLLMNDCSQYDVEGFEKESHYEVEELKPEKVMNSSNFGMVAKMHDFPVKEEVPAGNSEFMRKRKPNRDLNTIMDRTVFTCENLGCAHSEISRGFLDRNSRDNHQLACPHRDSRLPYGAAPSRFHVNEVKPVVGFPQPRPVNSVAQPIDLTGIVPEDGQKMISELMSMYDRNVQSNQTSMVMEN
Put plainly: Fluorescence anisotropy. The class given is binding. A digest of the protocol: as §1
Background: Fluorescence polarisation rises when a labelled molecule tumbles more slowly, as on binding a larger partner.

Consider `CC/C=C\CC1C(=O)CCC1CC(=O)OC` (stereo not shown) [MeJA, methyl jasmonate, reference compound], for which the “root growth of seedlings” value in assay [1] is “severe root growth inhibition”.

Regarding `CC/C=C\C[C@@H]1C(=O)C=C[C@@H]1CCCCCCCC(=O)O` [OPDA, reference compound], in assay [2], the “plant growth (plant area)” value is reported as “inhibited plant growth”.

Take `CC[C@H](C)[C@H](NC(=O)[C@H](C)NC(=O)CNC(=O)[C@H](CCC(N)=O)NC(=O)[C@@H](NC(=O)[C@H](CC(=O)O)NC(=O)[C@H](CCCNC(=N)N)NC(=O)[C@H](Cc1ccccc1)NC(=O)[C@H](CO)NC(=O)[C@H](CCCNC(=N)N)NC(=O)[C@H](CCCNC(=N)N)NC(=O)[C@H](CCCNC(=N)N)NC(=O)[C@H](CC(=O)O)NC(=O)[C@H](CC(C)C)NC(=O)[C@H](Cc1ccccc1)NC(=O)[C@H](CCCCN)NC(=O)[C@H](CCC(N)=O)NC(=O)[C@H](Cc1ccccc1)NC(=O)c1ccc(-c2c3ccc(=[N+](C)C)cc-3oc3cc(N(C)C)ccc23)c(C(=O)[O-])c1)[C@@H](C)CC)C(=O)N[C@@H](CO)C(=O)N[C@@H](CCCCN)C(=O)N[C@H](C(=O)N[C@@H](CC(=O)O)C(=O)N1CCC[C@H]1C(=O)N[C@@H](CCC(=O)O)C(=O)N[C@H](C(=O)N[C@H](C(=O)N[C@@H](CCCCN)C(=O)N[C@@H](CO)C(=O)N[C@@H](CC(C)C)C(=O)N[C@@H](CC(C)C)C(=O)N[C@@H](C)C(=O)N[C@@H](CO)C(=O)N[C@H](C(=O)O)[C@@H](C)O)[C@@H](C)CC)[C@@H](C)CC)[C@@H](C)CC` [compound 1] (X1-FQKFLDRRRSFRDIQGAISKIDPEIIKSLLAST-OH): the dissociation constant Kd at His-EIL1-FLAG was found to be 440 nM; in assay [3], 210 nM.

With `CC[C@H](C)[C@H](NC(=O)[C@H](CCCCN)NC(=O)[C@H](CO)NC(=O)[C@@H](NC(=O)[C@]1(C)CCCC=CCCC[C@](C)(NC(=O)[C@H](CCCNC(=N)N)NC(=O)[C@H](Cc2ccccc2)NC(=O)[C@H](CO)NC(=O)[C@H](CCCNC(=N)N)NC(=O)[C@H](CCCNC(=N)N)NC(=O)[C@H](CCCNC(=N)N)NC(=O)[C@H](CC(=O)O)NC(=O)[C@H](CC(C)C)NC(=O)[C@H](Cc2ccccc2)NC(=O)[C@H](CCCCN)NC(=O)[C@H](CCC(N)=O)NC(=O)[C@H](Cc2ccccc2)NC(=O)c2ccc(-c3c4ccc(=[N+](C)C)cc-4oc4cc(N(C)C)ccc34)c(C(=O)[O-])c2)C(=O)N[C@@H]([C@@H](C)CC)C(=O)N[C@@H](CCC(N)=O)C(=O)NCC(=O)N1)[C@@H](C)CC)C(=O)N[C@@H](CC(=O)O)C(=O)N1CCC[C@H]1C(=O)N[C@@H](CCC(=O)O)C(=O)N[C@H](C(=O)N[C@H](C(=O)N[C@@H](CCCCN)C(=O)N[C@@H](CO)C(=O)N[C@@H](CC(C)C)C(=O)N[C@@H](CC(C)C)C(=O)N[C@@H](C)C(=O)N[C@@H](CO)C(=O)N[C@H](C(=O)O)[C@@H](C)O)[C@@H](C)CC)[C@@H](C)CC` [compound 2] (X1-FQKFLDRRRSFR[S5]IQG[S5]ISKIDPEIIKSLLAST-OH; staple 13-17), the Kd in assay [3] came to 61 nM; in assay [4], 290 nM. Moreover, in assay [3], the “fold lower Kd with His-MYC3-FLAG than that of 1” value was determined as 7 fold.

As to `CC[C@H](C)[C@H](NC(=O)[C@H](C)NC(=O)CNC(=O)[C@H](CCC(N)=O)NC(=O)[C@@H](NC(=O)[C@H](CC(=O)O)NC(=O)[C@H](CCCNC(=N)N)NC(=O)[C@H](Cc1ccccc1)NC(=O)[C@H](CO)NC(=O)[C@H](CCCNC(=N)N)NC(=O)[C@H](CCCNC(=N)N)NC(=O)[C@H](CCCNC(=N)N)NC(=O)[C@H](CC(=O)O)NC(=O)[C@H](CC(C)C)NC(=O)[C@H](Cc1ccccc1)NC(=O)[C@H](CCCCN)NC(=O)[C@H](CCC(N)=O)NC(=O)[C@H](Cc1ccccc1)NC(=O)c1ccc(-c2c3ccc(=[N+](C)C)cc-3oc3cc(N(C)C)ccc23)c(C(=O)[O-])c1)[C@@H](C)CC)C(=O)N[C@@H](CO)C(=O)N[C@@H](CCCCN)C(=O)N[C@H](C(=O)N[C@@H](CC(=O)O)C(=O)N1CCC[C@H]1C(=O)N[C@@H](CCC(=O)O)C(=O)N[C@]1(C)CCCC=CCCC[C@@](C)(C(=O)N[C@@H](CC(C)C)C(=O)N[C@@H](CC(C)C)C(=O)N[C@@H](C)C(=O)N[C@@H](CO)C(=O)N[C@H](C(=O)O)[C@@H](C)O)NC(=O)[C@H](CCCCN)NC(=O)[C@H]([C@@H](C)CC)NC1=O)[C@@H](C)CC` [compound 3] (X1-FQKFLDRRRSFRDIQGAISKIDPE[R5]IK[S5]LLAST-OH; staple 25-28), in assay [3], the Kd came to 310 nM and the “fold lower Kd with His-MYC3-FLAG than that of 1” value came to 0.67 fold. Also, in assay [4], the Kd was 600 nM.
